Two compounds from ChEMBL document CHEMBL1909618, “Non-steroidal dissociated glucocorticoid agonists: indoles as A-ring mimetics and function-regulating pharmacophores” (Bioorg Med Chem Lett, 2011) can be followed below.

Broadly, the inhibition in vivo is the drop in the measured response relative to a control, in per cent. In general, IC50 refers to the concentration needed to halve the response being measured. One may read the AUC(0-inf) as the area under the concentration-time curve extrapolated to infinity. The term Cmax denotes the peak of the concentration-time curve.

For data set [1], the system named is Mus musculus. The data set is described as follows: Antiinflammatory activity in mouse plasma assessed as inhibition of LPS-induced TNFalpha production at 10 mg/kg, po administered 1 hr before LPS challenge measured after 1 hr. Type of data set: functional. The method, boiled down:
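Mice received compound orally in Cremophor RH 1 h before LPS challenge. Plasma TNF-α was measured 1 h after challenge. n = 8 per group; doses were 3 and 10 mg/kg.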

Data set [2] deals with T1, Progesterone receptor (Homo sapiens, UniProt P06401).
T1 sequence (P06401 whole entry): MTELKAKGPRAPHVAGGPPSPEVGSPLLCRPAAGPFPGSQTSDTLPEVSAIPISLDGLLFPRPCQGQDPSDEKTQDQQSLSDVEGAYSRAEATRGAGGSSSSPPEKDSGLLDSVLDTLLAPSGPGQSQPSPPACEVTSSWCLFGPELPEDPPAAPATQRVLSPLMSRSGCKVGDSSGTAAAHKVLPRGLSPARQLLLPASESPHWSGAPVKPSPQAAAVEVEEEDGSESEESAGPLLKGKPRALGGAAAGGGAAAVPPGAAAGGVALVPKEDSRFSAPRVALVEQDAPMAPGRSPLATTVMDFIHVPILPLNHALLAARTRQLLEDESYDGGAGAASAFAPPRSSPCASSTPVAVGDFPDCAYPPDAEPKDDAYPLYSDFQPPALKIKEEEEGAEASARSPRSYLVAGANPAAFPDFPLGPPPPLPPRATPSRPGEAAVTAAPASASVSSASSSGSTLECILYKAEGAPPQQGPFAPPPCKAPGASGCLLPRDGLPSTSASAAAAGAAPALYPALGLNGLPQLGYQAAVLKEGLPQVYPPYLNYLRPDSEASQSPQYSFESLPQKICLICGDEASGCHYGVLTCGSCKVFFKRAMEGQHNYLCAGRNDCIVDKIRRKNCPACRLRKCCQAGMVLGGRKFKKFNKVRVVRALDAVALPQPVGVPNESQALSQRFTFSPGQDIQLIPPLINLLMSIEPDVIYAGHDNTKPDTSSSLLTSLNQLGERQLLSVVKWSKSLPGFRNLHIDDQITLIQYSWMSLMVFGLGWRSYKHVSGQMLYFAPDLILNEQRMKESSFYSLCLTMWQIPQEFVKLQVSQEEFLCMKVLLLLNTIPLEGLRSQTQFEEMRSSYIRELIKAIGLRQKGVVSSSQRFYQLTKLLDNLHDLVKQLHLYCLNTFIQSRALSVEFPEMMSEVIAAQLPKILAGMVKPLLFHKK
Nature of the data set: Displacement of tetramethylrhodamine-labeled RU-486 from human recombinant progesterone receptor expressed in baculovirus infected insect cells by fluorescence polarization assay. The method, boiled down:
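Fluorescence polarization competition assays with recombinant human receptors in lysates of baculovirus-infected insect cells. Reactions contained 1% DMSO and ran 1 h at room temperature.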

For data set [3], the target named is T2, Glucocorticoid receptor (Homo sapiens) (UniProt P04150).
T2 sequence (whole entry): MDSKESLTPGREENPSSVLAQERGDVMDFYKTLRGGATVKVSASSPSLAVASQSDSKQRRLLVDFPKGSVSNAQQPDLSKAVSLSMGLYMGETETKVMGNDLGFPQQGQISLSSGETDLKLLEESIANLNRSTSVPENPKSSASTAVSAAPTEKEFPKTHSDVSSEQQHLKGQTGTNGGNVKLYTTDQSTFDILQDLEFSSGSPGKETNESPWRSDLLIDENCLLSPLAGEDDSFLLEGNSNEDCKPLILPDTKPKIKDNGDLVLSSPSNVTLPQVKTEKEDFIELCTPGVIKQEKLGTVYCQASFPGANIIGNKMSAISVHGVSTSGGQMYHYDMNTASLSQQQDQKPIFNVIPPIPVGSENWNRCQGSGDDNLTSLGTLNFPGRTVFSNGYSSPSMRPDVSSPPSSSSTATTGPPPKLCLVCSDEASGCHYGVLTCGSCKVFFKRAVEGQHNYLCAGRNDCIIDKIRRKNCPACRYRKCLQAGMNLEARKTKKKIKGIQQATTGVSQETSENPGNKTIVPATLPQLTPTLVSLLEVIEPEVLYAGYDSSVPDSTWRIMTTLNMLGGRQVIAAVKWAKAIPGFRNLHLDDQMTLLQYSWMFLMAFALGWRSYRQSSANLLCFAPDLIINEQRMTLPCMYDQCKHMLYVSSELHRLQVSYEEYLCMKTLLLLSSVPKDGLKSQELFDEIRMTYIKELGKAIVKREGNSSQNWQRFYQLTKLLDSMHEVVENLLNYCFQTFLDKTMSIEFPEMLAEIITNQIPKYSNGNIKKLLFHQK
Nature of the data set: Agonist activity at glucocorticoid receptor in human HeLa cells transfected with luciferase gene linked to MMTV promoter assessed as luciferase transactivation activity relative to Dexamethasone. The data set is classed as functional, cell-based. The method, boiled down:
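HeLa cells stably carrying an MMTV-luciferase construct were exposed to compound for 6 h at 37 °C, 5% CO2. Cells were then lysed and luminescence read with a Steady-Glo reagent. EC50 and % maximal efficacy were reported.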

The species named for data set [4] is Homo sapiens. Nature of the data set: Selectivity ratio of IC50 for human recombinant glucocorticoid receptor to IC50 for human recombinant progesterone receptor.
The species named for data set [5] is Homo sapiens. The data set is described as follows: Selectivity ratio of IC50 for human recombinant glucocorticoid receptor to IC50 for human recombinant mineralocorticoid receptor.
The nature of data set [6]: Volume of distribution at steady state in B10.R3 mouse at 1 mg/kg, iv. The data set is classed as ADME, organism-based. The arrangement: dose 1 mg/kg, route intravenous. The settings on record: in vivo, read-out: Vdss. Summed up: (§1)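 Mouse PK: IV dose 1 mg/kg in PEG400/water (70:30); oral dose 30 mg/kg given as a suspension in 30% Cremophor. Values are the mean of 3 mice.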

Data set [7] is described as follows: AUC (infinity) in B10.R3 mouse at 30 mg/kg, po. Type of data set: ADME, organism-based. The arrangement: time infinity, dose 30 mg/kg, route oral. The settings on record: plasma. Summed up: as §1
A short description of data set [8]: Volume of distribution at steady state in Sprague-Dawley rat at 2 mg/kg, iv. The following applies: in vivo, read-out: Vdss. Further details: dose 2 mg/kg, route intravenous. The data set is classed as ADME, organism-based. The method, boiled down:
(§2)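 Rat PK: IV dose 2 mg/kg in PEG400/water (70:30); oral dose 30 mg/kg in PEG400/H2O/Tween (80/18/2). Values are the mean of 3 rats.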

Data set [9] is described as follows: Cmax in Sprague-Dawley rat at 30 mg/kg, po. Further details: dose 30 mg/kg, route oral. The data set is classed as ADME, organism-based. The following applies: in vivo. Summed up:
as §2

For data set [10], the system named is Mus musculus. The data set is described as follows: Antiarthritic activity in B10.R3 mouse collagen-induced arthritis model assessed as AUC of disease progression inhibition at 30 mg/kg, po qd for 5 weeks. The data set is classed as functional. The settings on record: B10.R3, 840 h. The method, boiled down:
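B10.RIII mice immunized with porcine type II collagen plus complete Freund's adjuvant were enrolled at the first signs of arthritis. They were dosed orally once daily for 5 weeks; vehicle was 30% Cremophor RH. All four paws were scored 1–4 (maximum 16 per animal). Disease-score AUCs from 10 mice per group were compared with vehicle by Mann–Whitney test.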

Data set [11] has as its system Mus musculus. The data set is described as follows: Toxicity in B10.R3 mouse collagen-induced arthritis model assessed as change in serum free fatty acids level at 30 mg/kg, po qd for 5 weeks relative to control. The data set is classed as organism-based. Further details: dose 30 mg/kg, route oral. The settings on record: in vivo, 840 h. Summed up:
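Arthritic B10.RIII CIA mice were dosed orally once daily for 5 weeks. At day 35 they were anesthetized with ketamine (50 mg/kg) and xylazine (15 mg/kg). Body fat was assessed by whole-body density scan. Serum triglycerides were measured by enzymatic kit (Wako L-Type TG-H) and free fatty acids by NEFA-C. Results are expressed as % change versus vehicle and compared by t-test.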

Consider `COc1ccc(F)cc1C(C)(C)C[C@@](O)(Cc1cc2ccccc2[nH]1)C(F)(F)F`, for which the inhibition in vivo at 10 mg/kg in data set [1] was 35%. The IC50 in data set [2] is 207 nM.

As for `CC(C)(C[C@@](O)(Cc1cc2ccc(C#N)cc2[nH]1)C(F)(F)F)c1cc(S(C)(=O)=O)cc2c1OCC2`, in [3], the Efficacy is 10%. In addition, the Ratio IC50 in data set [4] and in data set [5] was 100 in each case. The Vd in [6] came to 0.9 L/kg; in data set [8], 7.7 L/kg. Also, the AUC(0-inf) in data set [7] worked out at 32700 ng·h/mL. The compound also gave a Cmax in [9] of 955 ng/mL. For the same compound, the inhibition in vivo at 10 mg/kg in [1] is 88%. In addition, the inhibition in vivo at 30 mg/kg in [10] was 45%. The Activity in data set [11] stood at 8%. The half-maximal inhibitory concentration (IC50) in [2] came out at 745 nM.
